Data set [1] deals with T1, Neuraminidase (Influenza A virus, UniProt B4URF0). Nature of the data set: Inhibition of Influenza A virus (A/chicken/Korea/01310/2001 (H9N2)) neuraminidase after 30 mins by spectrofluorimetric analysis.
Data set [2] addresses T1, Neuraminidase. Description: Inhibition of Influenza A virus (A/Sw/Kor/CAH1/04 (H1N1) KCTC 11165BP neuraminidase after 30 mins by spectrofluorimetric analysis.
In data set [3] the test system is Influenza A virus. Nature of the data set: Antiviral activity against influenza A virus A/PR/8/34(H1N1) infected in MDCK cells assessed as protection against virus-induced cytopathic effect after 3 to 4 days by neutral red dye assay. The format is functional. The method, boiled down: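 Near-confluent MDCK monolayers (1 × 10^5 cells/well) inoculated with virus for 1 h, then medium replaced with DMEM containing 10 µg/mL trypsin plus compounds at several concentrations. Incubated 3-4 days at 37 °C, 5% CO2.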

The test system of data set [4] is Influenza A virus. Nature of the data set: Antiviral activity against influenza A virus A/PR/8/34(H1N1) infected in MDCK cells at 15.92 uM after 24 hrs by immunofluorescence assay. The format is functional, organism-based. The method, boiled down:
(§1)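 MDCK cells on chamber slides infected with A/PR/8/34 at 1000 TCID50/mL for 2 h in infection medium (DMEM, 0.5% BSA, 1.5 µg/mL trypsin). Then cultured with compound in 5% FBS DMEM for 24 h at 37 °C. Cells fixed in 4% paraformaldehyde, permeabilised, stained with anti-M1 monoclonal antibody, FITC anti-mouse IgG secondary and DAPI. Fluorescence-positive cells counted by fluorescence microscopy.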

Data set [5] deals with Influenza A virus. Nature of the data set: Antiviral activity against influenza A virus A/PR/8/34(H1N1) infected in MDCK cells at 3.18 uM after 24 hrs by immunofluorescence assay. It is filed as functional, organism-based. The essentials:
as §1

Data set [6] relates to MDCK. Description: Cytotoxicity against MDCK cells at 97.56 uM after 48 hrs by neutral red dye assay. Conditions: dog. It is filed as cell-based, Canis lupus familiaris.

Calls of active or inactive are those of the source. The calls are words filed in the database; no cut-off is given here. Some results are limits rather than exact numbers.

Our source for the IC50, CC50 and Activity values is ChEMBL document CHEMBL1268855 (J Nat Prod, 2010).

Usually IC50 stands for the concentration that inhibits the measured activity by half. For orientation: CC50 means the concentration that lowers cell viability or growth by half.

T1 sequence (B4URF0 whole entry): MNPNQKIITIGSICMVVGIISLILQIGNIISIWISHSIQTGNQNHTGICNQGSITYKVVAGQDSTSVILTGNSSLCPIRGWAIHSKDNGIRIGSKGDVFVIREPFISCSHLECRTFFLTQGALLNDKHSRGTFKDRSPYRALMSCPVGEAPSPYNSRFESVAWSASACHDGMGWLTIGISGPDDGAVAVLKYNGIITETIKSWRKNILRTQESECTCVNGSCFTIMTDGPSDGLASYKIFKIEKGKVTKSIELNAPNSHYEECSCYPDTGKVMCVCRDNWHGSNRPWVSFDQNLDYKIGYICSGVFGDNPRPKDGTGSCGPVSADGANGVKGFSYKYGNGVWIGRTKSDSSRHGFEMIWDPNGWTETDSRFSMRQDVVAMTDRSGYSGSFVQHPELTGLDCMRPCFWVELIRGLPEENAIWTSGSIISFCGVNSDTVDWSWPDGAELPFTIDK

In the case of `COc1c(C)c(O)c(C)c2occ(-c3ccccc3)c(=O)c12`, the half-maximal inhibitory concentration (IC50) in data set [1] was 391 µM; in data set [2], 431 µM.

With `COc1cc(O)c(C)c(O)c1C(=O)/C=C/c1ccccc1`, in data set [3], the CC50 came to 135 µM. As for `Cc1c(O)c(C)c2c(c1O)C(=O)[C@H](O)[C@@H](c1ccccc1)O2`, the IC50 in data set [1] stood at 368 µM; in data set [2] it was 375 µM. Consider `COc1c(C)c(O)c(C)c(O)c1C(=O)/C=C/c1ccccc1`, for which the half-maximal cytotoxic concentration (CC50) in data set [3] came to 78.4 µM. Regarding `COc1c(C)c(O)c(C)c(O)c1C(=O)/C=C/c1ccccc1O`, the 50% cytotoxic concentration (CC50) in data set [3] is greater than 120 µM.

In the case of `COc1cc(O)c(C)c2c1C(=O)C[C@@H](c1ccccc1)O2`, the half-maximal inhibitory concentration (IC50) in data set [1] and in data set [2] was greater than 500 µM each time. On to `COc1c(C)c(O)c2c(c1C=O)O[C@H](c1ccccc1)CC2=O`, for which the half-inhibitory concentration (IC50) in data set [1] worked out at 299 µM; in data set [2], 290 µM.

Take `Cc1c(O)c(C)c2c(c1O)C(=O)C[C@@H](c1ccccc1)O2` [DEMETHOXYMATTEUCINOL]: the figures for the IC50 in data set [1] and in data set [2] were 319 µM and 334 µM, respectively. For the molecule `COc1c(C)c(O)c(C)c(O)c1C(=O)/C=C/c1ccc(O)cc1`, in data set [3], the CC50 was greater than 120 µM. For the same molecule, the outcome in data set [4] and in data set [5] was Active. In the case of `COc1c(C)c(O)c(C)c2c1C(=O)C[C@@](O)(c1ccccc1)O2`, the concentration for half-maximal inhibition (IC50) in data set [1] was found to be 285 µM; in data set [2], 283 µM. The matching figures for `COc1c(C)c(O)c2c(c1C)O[C@H](c1ccccc1)CC2=O`: greater than 500 µM and greater than 500 µM. The matching figures for `COc1c(C)c(O)c(C)c2oc(-c3ccccc3)cc(=O)c12`: 363 µM and 414 µM. Consider `COc1c(C)c2c(c(O)c1C=O)C(=O)C[C@@H](c1ccccc1)O2`, for which the IC50 in data set [1] was found to be 256 µM; in data set [2] it was 269 µM. Take `CCOC(=O)C1=C[C@@H](OC(CC)CC)[C@H](NC(C)=O)[C@@H](N)C1` [OSELTAMIVIR]: in data set [6], the Activity is 7%. `Cc1c(O)cc(O)c2c1O[C@H](c1ccccc1)CC2=O`: the IC50 in data set [1] and in data set [2] was greater than 500 µM in each case.
